Measurements published in ChEMBL document CHEMBL1649124, “Genetic variability among ampC genes from acinetobacter genomic species 3” (Antimicrob Agents Chemother, 2009).
In brackets after ≈: the same amount, converted by molar mass. Residues, ends and D or L forms follow the SMILES beside them. *: point of attachment. βNA = c1ccc2cc(N*)ccc2c1

What was measured:
Format in all cases: functional
Escherichia coli [1] = assay: Antibacterial activity against Escherichia coli DH5alpha carrying ampC gene of Acinetobacter genomosp. 3 isolate 20 by Etest method
In short: (§1)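 E. coli DH5α expressing the AG3 isolate ampC gene, PCR-amplified (high-fidelity system, 28 cycles) and cloned into BamHI/HindIII sites of pBGS18 (kanamycin marker) under the CTX-M-14 β-lactamase promoter. Grown at 37°C in LB, with kanamycin 50 µg/ml when needed. β-Lactam MICs determined by Etest per the manufacturer's instructions.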

Acinetobacter pittii [2] = assay: Antibacterial activity against Acinetobacter genomosp. 3 isolate 20 by Etest method
In short: (§2)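 MICs for AG3 clinical isolates were read by Etest following the manufacturer's instructions. Isolates were stored at –80°C in 10% Brucella glycerol broth before testing.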

Acinetobacter pittii [3] = assay: Antibacterial activity against Acinetobacter genomosp. 3 isolate 195 by Etest method; in short: as §2
Acinetobacter pittii [4] = assay: Antibacterial activity against Acinetobacter genomosp. 3 isolate 21 by Etest method; in short: as §2
Escherichia coli [5] = assay: Antibacterial activity against Escherichia coli DH5alpha carrying ampC gene of Acinetobacter genomosp. 3 isolate 65 by Etest method; in short: as §1
Acinetobacter pittii [6] = assay: Antibacterial activity against Acinetobacter genomosp. 3 isolate 243 by Etest method; in short: as §2
Acinetobacter pittii [7] = assay: Antibacterial activity against Acinetobacter genomosp. 3 isolate 103 by Etest method; in short: as §2
Acinetobacter pittii [8] = assay: Antibacterial activity against Acinetobacter genomosp. 3 isolate 65 by Etest method; in short: as §2
Escherichia coli [9] = assay: Antibacterial activity against Escherichia coli DH5alpha carrying ampC gene of Acinetobacter genomosp. 3 isolate 56 by Etest method; in short: as §1
Escherichia coli [10] = assay: Antibacterial activity against Escherichia coli DH5alpha carrying ampC gene of Acinetobacter genomosp. 3 isolate 109 by Etest method; in short: as §1
Acinetobacter pittii [11] = assay: Antibacterial activity against Acinetobacter genomosp. 3 isolate 90 by Etest method; in short: as §2
Acinetobacter pittii [12] = assay: Antibacterial activity against Acinetobacter genomosp. 3 isolate 109 by Etest method; in short: as §2
Escherichia coli [13] = assay: Antibacterial activity against Escherichia coli DH5alpha carrying ampC gene of Acinetobacter genomosp. 3 isolate 69 by Etest method; in short: as §1
Acinetobacter pittii [14] = assay: Antibacterial activity against Acinetobacter genomosp. 3 isolate 14 by Etest method; in short: as §2
Escherichia coli [15] = assay: Antibacterial activity against Escherichia coli DH5alpha carrying ampC gene of Acinetobacter genomosp. 3 isolate 103 by Etest method; in short: as §1
Acinetobacter pittii [16] = assay: Antibacterial activity against Acinetobacter genomosp. 3 isolate 56 by Etest method; in short: as §2
Acinetobacter pittii [17] = assay: Antibacterial activity against Acinetobacter genomosp. 3 isolate 69 by Etest method; in short: as §2
Acinetobacter pittii [18] = assay: Antibacterial activity against Acinetobacter genomosp. 3 isolate 52 by Etest method; in short: as §2
Escherichia coli [19] = assay: Antibacterial activity against Escherichia coli DH5alpha carrying ampC gene of Acinetobacter genomosp. 3 isolate 195 by Etest method; in short: as §1
Acinetobacter pittii [20] = assay: Antibacterial activity against Acinetobacter genomosp. 3 isolate 60 by Etest method; in short: as §2
Escherichia coli [21] = assay: Antibacterial activity against Escherichia coli DH5alpha by Etest method
In short: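 E. coli DH5α host strain, grown at 37°C in LB medium. MICs of β-lactams determined by Etest following the manufacturer's instructions.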

Escherichia coli [22] = assay: Antibacterial activity against Escherichia coli DH5alpha carrying ampC gene of Acinetobacter genomosp. 3 isolate 14 by Etest method; in short: as §1
Acinetobacter pittii [23] = assay: Antibacterial activity against Acinetobacter genomosp. 3 isolate 67 by Etest method; in short: as §2
Acinetobacter pittii [24] = assay: Antibacterial activity against Acinetobacter genomosp. 3 isolate 128 by Etest method; in short: as §2

| Compound | MIC (Escherichia coli [1]) | MIC (Acinetobacter pittii [2]) | MIC (Acinetobacter pittii [3]) | MIC (Acinetobacter pittii [4]) | MIC (Escherichia coli [5]) | MIC (Acinetobacter pittii [6]) | MIC (Acinetobacter pittii [7]) | MIC (Acinetobacter pittii [8]) | MIC (Escherichia coli [9]) | MIC (Escherichia coli [10]) | MIC (Acinetobacter pittii [11]) | MIC (Acinetobacter pittii [12]) | MIC (Escherichia coli [13]) | MIC (Acinetobacter pittii [14]) | MIC (Acinetobacter pittii [16]) | MIC (Acinetobacter pittii [17]) | MIC (Acinetobacter pittii [18]) | MIC (Acinetobacter pittii [20]) | MIC (Acinetobacter pittii [23]) | MIC (Acinetobacter pittii [24]) | further results |
| --- | --- | --- | --- | --- | --- | --- | --- | --- | --- | --- | --- | --- | --- | --- | --- | --- | --- | --- | --- | --- | --- |
| CO/N=C(\C(=O)N[C@@H]1C(=O)N2C(C(=O)[O-])=C(C[N+]3(C)CCCC3)CS[C@H]12)c1csc(N)n1 | 0.19 µg/mL (≈ 0.395 µM) | 4 µg/mL | 6 µg/mL | 12 µg/mL | 0.032 µg/mL (≈ 0.0666 µM) | 3 µg/mL | 3 µg/mL | 3 µg/mL | 0.023 µg/mL (≈ 0.0479 µM) | 0.023 µg/mL (≈ 0.0479 µM) | 16 µg/mL | 2 µg/mL | 0.023 µg/mL (≈ 0.0479 µM) | 3 µg/mL | 2 µg/mL | 3 µg/mL | 2 µg/mL | 4 µg/mL | 4 µg/mL | 2 µg/mL | MIC (Escherichia coli [15]): 0.032 µg/mL (≈ 0.0666 µM); MIC (Escherichia coli [19]): 0.032 µg/mL (≈ 0.0666 µM); MIC (Escherichia coli [21]): 0.016 µg/mL (≈ 0.0333 µM); MIC (Escherichia coli [22]): 0.023 µg/mL (≈ 0.0479 µM) |
| Cl.Cl.N=C(N)NCCC[C@H](NC(=O)[C@@H](N)Cc1ccccc1)C(=O)Nc1ccc2ccccc2c1 (H-Phe-Arg-βNA) | – | > 400 µg/mL | 400 µg/mL | > 400 µg/mL | – | > 400 µg/mL | 400 µg/mL | > 400 µg/mL | – | – | > 400 µg/mL | 400 µg/mL | – | > 400 µg/mL | > 400 µg/mL | 400 µg/mL | 400 µg/mL | 400 µg/mL | 400 µg/mL | 400 µg/mL | – |
| CC1(C)S[C@@H]2[C@H](NC(=O)[C@H](N)c3ccccc3)C(=O)N2[C@H]1C(=O)O [AMPICILLIN] | 96 µg/mL (≈ 275 µM) | > 256 µg/mL | – | – | 32 µg/mL (≈ 91.6 µM) | – | > 256 µg/mL | – | 96 µg/mL (≈ 275 µM) | 64 µg/mL (≈ 183 µM) | – | – | 96 µg/mL (≈ 275 µM) | – | – | – | – | – | – | – | MIC (Escherichia coli [15]): 128 µg/mL (≈ 366 µM); MIC (Escherichia coli [19]): 96 µg/mL (≈ 275 µM); MIC (Escherichia coli [21]): 3 µg/mL (≈ 8.59 µM); MIC (Escherichia coli [22]): 128 µg/mL (≈ 366 µM) |
| N#CC(C#N)=NNc1cccc(Cl)c1 [CARBONYL CYANIDE M-CHLOROPHENYLHYDRAZONE] | – | 400 µM | > 400 µM | > 400 µM | – | 400 µM | > 400 µM | > 400 µM | – | – | > 400 µM | > 400 µM | – | 400 µM | > 400 µM | > 400 µM | > 400 µM | > 400 µM | > 400 µM | > 400 µM | – |
| CO/N=C(\C(=O)N[C@@H]1C(=O)N2C(C(=O)O)=C(COC(C)=O)CS[C@H]12)c1csc(N)n1 [CEFOTAXIME] | 0.125 µg/mL (≈ 0.274 µM) | 16 µg/mL | 24 µg/mL | 24 µg/mL | 25 µg/mL (≈ 54.9 µM) | 16 µg/mL | 16 µg/mL | 12 µg/mL | 0.38 µg/mL (≈ 0.834 µM) | 0.38 µg/mL (≈ 0.834 µM) | 12 µg/mL | 16 µg/mL | 0.38 µg/mL (≈ 0.834 µM) | 24 µg/mL | 4 µg/mL | 16 µg/mL | 12 µg/mL | 24 µg/mL | 16 µg/mL | 12 µg/mL | MIC (Escherichia coli [15]): 0.75 µg/mL (≈ 1.65 µM); MIC (Escherichia coli [19]): 0.75 µg/mL (≈ 1.65 µM); MIC (Escherichia coli [21]): 0.064 µg/mL (≈ 0.141 µM); MIC (Escherichia coli [22]): 0.75 µg/mL (≈ 1.65 µM) |
| CO[C@@]1(NC(=O)Cc2cccs2)C(=O)N2C(C(=O)O)=C(COC(N)=O)CS[C@@H]21 [CEFOXITIN] | 32 µg/mL (≈ 74.9 µM) | > 256 µg/mL | > 256 µg/mL | > 256 µg/mL | 3 µg/mL (≈ 7.02 µM) | 48 µg/mL | 192 µg/mL | 128 µg/mL | 16 µg/mL (≈ 37.4 µM) | 24 µg/mL (≈ 56.1 µM) | 128 µg/mL | > 256 µg/mL | 16 µg/mL (≈ 37.4 µM) | > 256 µg/mL | 64 µg/mL | > 256 µg/mL | > 256 µg/mL | > 256 µg/mL | > 256 µg/mL | 128 µg/mL | MIC (Escherichia coli [15]): 32 µg/mL (≈ 74.9 µM); MIC (Escherichia coli [19]): 24 µg/mL (≈ 56.1 µM); MIC (Escherichia coli [21]): 2 µg/mL (≈ 4.68 µM); MIC (Escherichia coli [22]): 32 µg/mL (≈ 74.9 µM) |
| CC(C)(O/N=C(\C(=O)N[C@@H]1C(=O)N2C(C(=O)[O-])=C(C[n+]3ccccc3)CS[C@H]12)c1csc(N)n1)C(=O)O [CEFTAZIDIME] | 0.75 µg/mL (≈ 1.37 µM) | 4 µg/mL | 4 µg/mL | 6 µg/mL | 0.25 µg/mL (≈ 0.457 µM) | 4 µg/mL | 4 µg/mL | 4 µg/mL | 0.25 µg/mL (≈ 0.457 µM) | 0.19 µg/mL (≈ 0.348 µM) | 6 µg/mL | 3 µg/mL | 0.19 µg/mL (≈ 0.348 µM) | 3 µg/mL | 1.5 µg/mL | 4 µg/mL | 3 µg/mL | 3 µg/mL | 3 µg/mL | 3 µg/mL | MIC (Escherichia coli [15]): 0.5 µg/mL (≈ 0.915 µM); MIC (Escherichia coli [19]): 0.5 µg/mL (≈ 0.915 µM); MIC (Escherichia coli [21]): 0.19 µg/mL (≈ 0.348 µM); MIC (Escherichia coli [22]): 0.38 µg/mL (≈ 0.695 µM) |
| Cc1onc(-c2ccccc2Cl)c1C(=O)N[C@@H]1C(=O)N2[C@@H]1SC(C)(C)[C@@H]2C(=O)O [CLOXACILLIN] | – | 1020 µg/mL | 1020 µg/mL | 512 µg/mL | – | 2050 µg/mL | 1020 µg/mL | 1020 µg/mL | – | – | 512 µg/mL | 2050 µg/mL | – | 2050 µg/mL | 512 µg/mL | > 2050 µg/mL | 1020 µg/mL | 1020 µg/mL | 1880 µg/mL | 2050 µg/mL | – |
| C[C@@H](O)[C@H]1C(=O)N2C(C(=O)O)=C(SCCNC=N)C[C@H]12 [IMIPENEM ANHYDROUS] | 0.023 µg/mL (≈ 0.0768 µM) | 1 µg/mL | 0.19 µg/mL | 0.38 µg/mL | 0.19 µg/mL (≈ 0.635 µM) | 0.19 µg/mL | 0.75 µg/mL | 0.19 µg/mL | 0.19 µg/mL (≈ 0.635 µM) | 0.12 µg/mL (≈ 0.401 µM) | 0.38 µg/mL | 0.19 µg/mL | 0.19 µg/mL (≈ 0.635 µM) | 0.25 µg/mL | 0.19 µg/mL | 0.25 µg/mL | 0.25 µg/mL | 0.25 µg/mL | 0.19 µg/mL | 0.12 µg/mL | MIC (Escherichia coli [15]): 0.125 µg/mL (≈ 0.418 µM); MIC (Escherichia coli [21]): 0.125 µg/mL (≈ 0.418 µM); MIC (Escherichia coli [22]): 0.125 µg/mL (≈ 0.418 µM) |
